Assay outcomes deposited in PubChem by several laboratories.
CHOP UPR activ: activators of apoptotic arm of unfolded protein response (CHOP); actives 0.34% (n = 330,000); activation, % at 10 µM; CHO-CHOP luciferase reporter, UPR activation, luminescence; percent of tunicamycin response over DMSO baseline;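 active = at 10 µM dose, activation of 40% or more, normalized to positive control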;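 note: 100% = tunicamycin at 10 µg/mL and 0% = DMSO alone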
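Assay system: CHO-CHOP cells, stable luciferase reporter of PERK-eIF2a-CHOP signalling / Buffer or medium: F12 plus 10% serum / Compound dosing: one dose, 10 µM in 0.5% DMSO / Times: 6 h compound treatment, 37 °C / Technique: luciferase luminescence / Read-out: % reporter activation, DMSO baseline versus tunicamycin full activation / Benchmarks: tunicamycin and DMSO controls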
CHOP inh: CHOP inhibition in unfolded protein response. CHO-K1 CHOP-promoter luciferase, tunicamycin-induced, 15-18 h. inhibition, % at 10 µM. actives 3.8% (n = 220,000);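 active = compounds that reduced the stress-induced luciferase reporter signal by more than about 70% of percent inhibition, limit read from the data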;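 note: 0% = tunicamycin plus vehicle and 100% = wells without tunicamycin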
UPR XBP1 act: activators of adaptive arm of unfolded protein response (XBP1). activation, % at 20 µM. actives 0.33% (n = 330,000). CHO-XBP1 luciferase reporter, IRE1-XBP1 UPR activation, luminescence; percent of tunicamycin response, DMSO as zero;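 active = versus positive control, 20 µM dose yields 30% or more activation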;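 note: 100% = tunicamycin at 10 µg/mL and 0% = DMSO only wells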
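Assay system: IRE1-XBP1 luciferase reporter CHO line. Input: 1000 cells/well. Buffer or medium: F12 with 10% serum. Doses: 20 µM, 1% DMSO. Times: overnight seeding at 37 °C, 6 h compound treatment at 37 °C. Technique: Steady-Glo luciferase glow luminescence, 10 min after reagent addition.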
TbMetRS inhib: Trypanosoma brucei MetRS inhibition | purified T. brucei MetRS, ATP depletion, Kinase-Glo luminescence | inhibition, % at 11.9 µM | actives 0.4% (n = 360,000);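 active = inhibition above a per-plate cutoff of the control wells' mean inhibition plus 3 SD, cut at about 5.5% in these data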;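 note: 0% = DMSO wells median and 100% = median of wells with control inhibitor compound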
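Measured by: Kinase-Glo luciferase luminescence reporting remaining unconsumed ATP. Material: purified T. brucei MetRS enzyme. Doses: 11.9 µM compound single dose, 0.9% DMSO. Medium: HEPES buffer containing pyrophosphatase, BSA, spermine, DTT. Times: 15 min preincubation, 2 h reaction, all 25 °C. Reagent: methionine, ATP and bulk E. coli tRNA.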
V-ATPase pHluor: yeast V-ATPase proton transport regulation by pHLuorin; S. cerevisiae, pHLuorin cytosolic pH fluorescence; response, % at 10 µM; actives 0.37% (n = 350,000); AID 504577; in the data active = response mostly above about 7.3%, no sharp cut-off; inactive = mostly below about 5.4%; note: actives read high
CHOP UPR conf: confirmation of apoptotic unfolded protein response (CHOP) activators; shares compounds with CHOP UPR activ; CHO-CHOP cells, CHOP-luciferase reporter luminescence; percent of tunicamycin response, DMSO as zero; activation, % at 10 µM; actives 64% (n = 1,000); in the data active = activation above about 33%;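 note: 0% = DMSO wells and 100% = tunicamycin 10 µg/mL wells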
The depositor's hits bear a star; · = no result shown. Shown is part of a subset that was picked to be rich in hits.

SMILES	CHOP UPR activ	CHOP inh	UPR XBP1 act	TbMetRS inhib	V-ATPase pHluor	CHOP UPR conf
COc1cc(/C=N/NC(=O)Cc2csc(C)n2)ccc1OCC(C)C	1	-1	3	-1	1	·
COc1ccccc1-c1cc(C(F)(F)F)nc(S(=O)(=O)CCCC(=O)N2CCCCC2C)n1 (stereo not drawn)	279*	·	6	0	0	192*
CSc1nc(-c2ccc(C)cc2)nc(C(Cl)Cl)n1	52*	65	12	-1	-1	6
O=C1CCN(CCc2ccccc2)CCN1[C@H](COc1ccccc1)c1ccccc1	2	·	-2	0	0	·
Cc1oc(-c2cccs2)cc1C(=O)N1CCCC(C)(C(=O)O)C1 (stereo not drawn)	·	·	·	0	·	·
COc1ccc(C(=O)N/N=C(\C)c2ccccn2)cc1OC	355*	·	5	-1	7	284*
CC(=O)N/C(=N\c1nc(C)cc(C)n1)Nc1ccc(Cl)cc1Cl	49*	·	-3	-1	0	0
O=C(COC(=O)c1ccccc1C(=O)c1ccc(Cl)c([N+](=O)[O-])c1)NC1CCCCCC1	85*	93*	-4	1	-1	36*
COc1ccccc1NC(=O)c1cnc(SCC(=O)NCC2CCCO2)n(C)c1=O (stereo not drawn)	57*	·	-2	0	-2	34*
Cc1ccc(-c2nc(NC(=O)c3nn(C)cc3[N+](=O)[O-])sc2C)cc1C	65*	38	13	-1	-2	68*
COCCCNC(=O)C(=O)NCC(c1ccco1)N1CCN(c2ccc(OC)cc2)CC1 (stereo not drawn)	6	·	-1	0	-1	·
COc1ccc(-n2cccc2/C=C2\C(=N)N3N=C(C(C)C)SC3=NC2=O)cc1	2	28	0	0	0	·
COc1ccccc1-c1nnc(Nc2nc3c(OC)cccc3s2)o1	71*	·	15	-1	-5	110*
CC(C)(C)c1ccc(/C=C/C(=O)N2CCc3ccccc3C2)cc1	-1	61	-1	-1	-1	·
CCCc1nc(N2CCOCC2)c(C#N)c2c1CCCC2	-1	54	0	-2	-5	·
O=c1/c(=C\c2cccnc2)sc2nc3ccccc3n12	·	1	·	0	-1	·
O=C(Oc1c(CN2CCOCC2)cc(Cl)c2cccnc12)c1ccc(F)cc1	40*	41	20	0	-3	40*
Cc1ccccc1Nc1nnc(SCC(=O)NC(=O)Nc2ccc3c(c2)OCCO3)s1	4	65	2	·	·	·
Cc1cc(/C=N/n2cnnc2)c(C)n1-c1ccccc1	0	26	1	-1	3	·
O=C(NCc1cccnc1)/C(=C\c1ccc(-c2ccc(Br)cc2)o1)S(=O)(=O)c1ccccc1	83*	106*	-5	0	0	52*
C/C(=N\NC(=O)c1cc(O)ccc1O)c1cccc(NC(=O)c2cccc(Cl)c2)c1	7	·	-2	1	5	·
CCOC(=O)c1nc(S(C)(=O)=O)ncc1N1CCOCC1	0	-5	-2	0	1	·
O=C(O)C(Cc1ccccc1[N+](=O)[O-])N1C(=O)c2ccccc2C1=O (stereo not drawn)	·	·	·	0	2	·
C=CCn1c(SCc2c(C)noc2C)nc2sc3c(c2c1=O)CCCCC3	-1	58	-1	0	1	·
c1ccc(-c2nn3c(C4CCCCC4)nnc3s2)nc1	1	-11	-1	-1	-3	·
SMILES	CHOP UPR activ	CHOP inh	UPR XBP1 act	TbMetRS inhib	V-ATPase pHluor	CHOP UPR conf
Cc1ccc(-c2ccc(/C=C/C(=O)c3ccccc3)o2)cc1	193*	30	0	0	4	2
COc1ccc(N2C(=O)C(Cl)=C(Oc3cccc(OC)c3)C2=O)cc1	94*	106*	-6	-1	6	31
COc1cccc(C(=O)Oc2c(CN3CCOCC3)cc(Cl)c3cccnc23)c1	80*	-58	19	-1	-2	28
COc1ccccc1-c1cnc2c(c1)C(=O)N([C@@H](C)CO)C[C@@H](C)[C@H](CN(C)C(=O)c1cccnc1)O2	·	·	·	0	-3	·
COc1ccc(CCNC(=O)c2cc3ccc(Cl)cc3nc2N)cc1	·	·	·	0	·	·
COc1cc(C(CCN2CCCC2)c2c(OC)cc(OC)c3ccc(=O)oc23)cc(OC)c1OC (stereo not drawn)	-2	22	0	0	-1	·
Cc1ccc(N/C(N)=N/c2nc(CSc3nnc(N)s3)cc(=O)[nH]2)cc1	-2	6	-1	0	8	·
O=C(NC(NNc1ccc([N+](=O)[O-])cc1)(C(F)(F)F)C(F)(F)F)c1ccccc1Cl	0	55	0	0	1	·
CCc1cc(C(=O)c2ccc(C)cc2)c(NC(=O)CCl)s1	108*	40	6	0	-3	114*
Cn1c(=NC(=O)CCl)sc2ccccc21	41*	·	-2	0	-1	23
CSc1ccc(CNc2ccc(C)cc2)cc1	3	42	1	0	-1	·
COc1ccc(-c2cn(Cc3ccc(C(=O)NCc4ccc(C)cc4)cc3)c(C(C)N)n2)cc1 (stereo not drawn)	9	·	26	0	-3	·
CCc1ccc([C@@H]2C[C@H]3[C@@H](CN2S(=O)(=O)c2ccc(C)cc2)C(=O)C[C@@H](c2ccc(C)cc2)N3S(=O)(=O)c2ccc(C)cc2)cc1	·	·	·	0	-3	·
Oc1c(Cl)cc(CN2CCCCC2)c2cccnc12	84*	·	27	0	-2	74*
O=S(=O)(Nc1cc(S(=O)(=O)N2CCOCC2)ccc1NCC1CCCO1)c1ccc(F)cc1 (stereo not drawn)	0	·	1	0	-2	·
CC1C(=O)Nc2ccc(S(=O)(=O)N3CCN(c4cccc(C(F)(F)F)c4)CC3)cc2NC1=O (stereo not drawn)	0	·	-4	-1	-6	·
O=C(CN(Cc1ccc(Br)cc1)S(=O)(=O)c1ccccc1)NCc1cccnc1	0	·	-3	0	-1	·
Cn1c(/C=C/c2ccc([N+](=O)[O-])o2)nc2ccccc2c1=O	127*	·	6	0	2	75*
CCc1nnc(NC(=O)Cc2cc(OC)c(OC)c(OC)c2)s1	2	-3	-2	-1	3	·
c1ccc(CCNc2nc(-c3ccccn3)nc3ccccc23)cc1	44*	81*	14	0	1	30
S=C1SCN(CC2CC2)CN1CC1CC1	82*	-68	1	0	0	86*
CNc1ncnc2c1ncn2[C@H]1CN(Cc2ccncc2)C[C@@H](CO)O1	·	·	·	0	·	·
CCOC(=O)c1cnc(-n2nc(C)cc2C)nc1NC1CCCC1	64*	27	19	1	6	20
Cc1nn(-c2cccc3cccnc23)c(=O)c2ccccc12	45*	40	0	0	-1	-1
